# Screens (PubChem)
# MEKK2wt PB1 HTS: modulators of MEK5 binding to wildtype MEKK2, primary screen, biochemical, multiplex bead flow cytometry, Alexa488-MEK5; Mitogen-activated protein kinase kinase kinase 2 (Homo sapiens), Q9Y2U5; Alexa488-MEK5 binding to MEKK2 WT; actives lie on both sides; binding response (% of control), % at 10 µM; 290,000 tested, 1.1% active; AID 1531, 2009; in the data active means binding response below about 67% or above about 130%
# ABCG2 block: ABCG2 efflux pump inhibitors, primary screen, multiplex with ABCB1, IgMXP3 cells, flow cytometry | inhibition, % at 6.6 µM | JC-1 efflux | 190,000 tested, 0.1% active;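 active means inhibition above 80%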;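 further: 0% = DMSO and 100% = nicardipine control wells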
# Target sequence (Q9UNQ0 whole entry, looked up): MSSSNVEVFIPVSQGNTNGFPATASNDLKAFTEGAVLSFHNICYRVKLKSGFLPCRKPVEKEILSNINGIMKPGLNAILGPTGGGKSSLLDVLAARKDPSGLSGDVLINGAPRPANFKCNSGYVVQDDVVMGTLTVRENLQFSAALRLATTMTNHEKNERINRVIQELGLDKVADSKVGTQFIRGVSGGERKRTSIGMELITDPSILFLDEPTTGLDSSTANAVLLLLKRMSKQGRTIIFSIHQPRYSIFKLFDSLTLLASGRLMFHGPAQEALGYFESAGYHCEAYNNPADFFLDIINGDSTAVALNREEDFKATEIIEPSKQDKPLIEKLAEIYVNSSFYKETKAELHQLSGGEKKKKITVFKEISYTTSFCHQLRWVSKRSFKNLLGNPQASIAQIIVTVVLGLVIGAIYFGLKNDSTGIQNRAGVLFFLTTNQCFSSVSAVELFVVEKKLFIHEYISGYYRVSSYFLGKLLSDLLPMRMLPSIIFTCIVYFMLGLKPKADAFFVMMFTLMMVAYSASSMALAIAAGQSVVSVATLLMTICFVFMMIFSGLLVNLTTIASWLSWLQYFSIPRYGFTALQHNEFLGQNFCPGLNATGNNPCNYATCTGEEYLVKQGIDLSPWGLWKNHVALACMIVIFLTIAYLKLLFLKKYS
#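 Test system: IgMXP3 cells (ABCG2) mixed with DDAO far-red-labelled CCRF-Adr cells (ABCB1). Reagent: JC-1 transporter substrate. Compound dosing: single test compound dose, 6.6 µM final. Times: 10 min compound exposure, 25 °C. Detection: flow cytometry of retained JC-1 fluorescence. Read-out basis: efflux inhibition in percent versus controls. Controls: nicardipine and DMSO wells.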
# MEKK2 mut-MEK5: MEK5 binding signal on mutant MEKK2 PB1, primary screen, biochemical, multiplex bead flow cytometry, Alexa488-MEK5. Alexa488-MEK5 binding to MEKK2 mutant. percent response, % at 10 µM. 290,000 tested, 0.35% active. AID 1530, 2009; in the data active means percent response above about 24%, passing the limit was not always enough
# MEKK3 PB1 HTS: modulators of MEKK3-MEK5 PB1 binding, primary screen, biochemical, wildtype MEKK3, multiplex bead flow cytometry, Alexa488-MEK5; 290,000 tested, 1.4% active; bead-based flow cytometry, Alexa488-MEK5 binding to MEKK3; actives lie on both sides; 0 = blocked by unlabeled MEK5, 100 = vehicle; binding response (% of control), % at 10 µM; AID 1529, 2009; Mitogen-activated protein kinase kinase kinase 3 (Homo sapiens), Q99759;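 active means binding response more than 3 SD above or below the average of its plate-row segment, actives on both sides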;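 further: Alexa488 bead fluorescence after subtracting the streptavidin-only scavenger bead signal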
# ABCB1 block: ABCB1 efflux pump inhibitors, primary screen, cell-based, multiplex, flow cytometry, ABCG2 counter-screen. ATP-dependent translocase ABCB1 (Homo sapiens), P08183. CCRF-Adr cells, JC-1 efflux. inhibition, % at 6.6 µM. 190,000 tested, 0.067% active; in the data active means inhibition above about 40%;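 further: 0% = vehicle and 100% = reference inhibitor; higher value means more JC-1 retained so stronger ABCB1 efflux block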
# Efflux pump mplx: inhibitors of Candida efflux pumps in yeast, primary screen, S. cerevisiae, Nile Red, multiplex; S. cerevisiae Candida pump triplex; inhibition, % at 10 µM; 330,000 tested, 0.44% active;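 active means plate passing quality check with inhibition over a set limit, or well fluorescence over plate mean plus 4 SD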;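 further: Nile Red retained in pooled yeast measured as flow cytometry median fluorescence; 0% = buffer negative control and 100% = Enniatin B positive control; higher means more Nile Red kept so more efflux inhibition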
# Numbers without * were called inactive; . = no result shown; [ ] = remark or other dose. This is a sample that favours compounds with a hit; in the whole collection about 2.5% have one here.
SMILES,MEKK2wt PB1 HTS,ABCG2 block,MEKK2 mut-MEK5,MEKK3 PB1 HTS,ABCB1 block,Efflux pump mplx
CN(C)CCCN(C(=O)c1ccc(S(=O)(=O)N2CCc3ccccc3C2)cc1)c1nc2c(F)cccc2s1,208.0*,.,45.0*,109.0,.,-0.1
CCc1nccn1CCC(=O)NC1CCCc2c1cnn2-c1ccc(F)cc1F (stereo not drawn),66.0*[inhibitor],.,-22.0,71.0*[inhibitor],.,0.7
CS(=O)(=O)Nc1ccc(C2=NN(S(=O)(=O)c3ccc(F)cc3)C(c3ccco3)C2)cc1 (stereo not drawn),3.0*,-3.8,18.0,99.0,-0.5,0.6
CCN(CC)CCNC(=O)c1ccc(NC(=O)c2cn(-c3ccc(F)cc3)nc2-c2cccc(OC)c2)cc1,222.0*,.,51.0*,108.0,.,0.3
CC(=O)c1cc2c(cc1NS(=O)(=O)c1ccccc1)OCO2,97.0,1.5,0.0,104.0,0.6,0.0
O=C(COC(=O)c1cc(S(=O)(=O)N2CCCCC2)ccc1N1CCOCC1)NC1CCCCC1,104.0,0.6,-4.0,102.0,0.0,0.0
Cc1nn(C(C)C(=O)NCCCN2CCCCCC2)c(=O)c2c1sc1ccccc12 (stereo not drawn),162.0*,.,27.0*,107.0,.,0.1
CCCCn1c(N)c(N(CC)C(=O)C(c2ccccc2)c2ccccc2)c(=O)[nH]c1=O,100.0,3.3,64.0*,82.0,1.5,0.1
COCCCn1c(O)c(/C=C2\N=C(C#N)C(=Nc3ccc(C)cc3)O2)sc1=S,33.0*[inhibitor],.,-23.0,83.0,.,0.0
COc1ccccc1CNCC(O)(c1ccc(F)cc1)c1ccc(F)cc1,101.0,.,1.0,94.0,.,0.2
CC(C)(C)NC(=O)NC(=O)CN1CCN(Cc2ccccc2)CC1,69.0,1.8,-14.0,57.0,0.5,0.1
CC1(C)Cc2c(sc3ncnc(NNC(=S)NCc4ccccc4)c23)CO1,108.0,-0.7,0.0,132.0*,-0.4,0.0
Clc1nc2ccccc2cc1/C=N/Nc1nc2ccccc2[nH]1,115.0,-0.3,0.0,156.0*,0.0,-0.1
O=C(NN1C(=O)/C(=C/C=C/c2ccco2)SC1=S)c1ccccc1O,98.0,.,9.0,116.0,.,2.0*
O=C1c2cccnc2C(=O)N1Cc1ccc(S(=O)(=O)N2CCOc3ccccc32)cc1,99.0,.,-2.0,99.0,.,0.4
Cc1cccc(NC(=O)c2cc3ccccc3o2)c1,99.0,42.2,-4.0,103.0,-0.7,0.0
Cc1ccc2nc3c(c(N)c2c1)CCN3C,113.0,.,11.0,106.0,.,0.0
CC(C)(C)C(=O)OCCn1c(=O)c2cc3c(=O)n(CCOC(=O)C(C)(C)C)c(=O)c3cc2c1=O,2.0*[inhibitor],7.2,-16.0,2.0*[inhibitor],2.1,0.2
O=C(Nc1ccccc1C(=O)O)c1ccc(NC(=O)C2CC2)cc1,1.0*[inhibitor],.,-1.0,96.0,.,1.7
O=C(O)CC1(CC(=O)Nc2ccc(F)c(Cl)c2)CCCCC1,105.0,.,2.0,99.0,.,0.5
CCc1ccc2oc(C(=O)NCC(c3ccc(OC)cc3)N3CCCCC3)c(C)c2c1 (stereo not drawn),131.0,.,26.0*,104.0,.,-0.1
O=C(COc1ccc([N+](=O)[O-])cc1Cl)N1CCc2ccccc21,.,.,.,.,.,-0.1
CCN1CCN(CCNC(=O)c2ccc3nc(-c4cccc(C)c4)c(-c4cccc(C)c4)nc3c2)CC1,151.0*,.,25.0*,104.0,.,0.1
CCc1cc(C(=O)N=Nc2c(O)[nH]c3ccc([N+](=O)[O-])cc23)c2ccccc2n1,102.0,-5.8,-1.0,101.0,-1.1,-0.1
Cc1cc(C(=O)Nn2c(-c3ccc(Br)cc3)nc3ccccc3c2=O)ccc1[N+](=O)[O-],104.0,7.1,-1.0,105.0,0.8,0.5
SMILES,MEKK2wt PB1 HTS,ABCG2 block,MEKK2 mut-MEK5,MEKK3 PB1 HTS,ABCB1 block,Efflux pump mplx
N#C/C(=C\c1ccc(N2CCCCC2)o1)C(=O)Nc1cccc(Br)c1,79.0,121.7*,0.0,89.0,60.5*,-0.1
COc1ccc(/C=N/Nc2nc(=O)[nH]nc2C)cc1[N+](=O)[O-],105.0,8.6,0.0,124.0,0.9,0.1
Cc1ccc(NC(=O)/C=C\C(=O)NCC(=O)O)cc1,91.0,-0.5,-9.0,93.0,-0.1,0.0
COc1ccc(/C=N/NC(=O)c2c(Br)cnn2C)c2ccccc12,111.0,.,7.0,106.0,.,-0.1
CCN1/C(=C/c2sc(-c3ccccc3C)c[n+]2C)Sc2ccccc21,101.0,0.8,2.0,97.0,1.1,.
O=C1NC(=S)N(c2cccc(Cl)c2)C12CCCCC2,102.0,0.6,0.0,101.0,0.1,-0.1
Cn1c(SC2CCCCC2=O)nnc1-c1ccccc1F (stereo not drawn),90.0,-1.6,-8.0,94.0,-0.1,-0.1
COc1ccccc1C(=O)N/C(=C\c1ccc(Br)cc1)C(=O)NCCCO,103.0,2.2,-3.0,98.0,0.6,-0.1
COc1ccc(NC(=O)Nc2nnc(C(C)(C)C)s2)cc1,-4.0*,.,6.0,108.0,.,-0.1
CCOc1ccc(-n2c(N)c(-c3nc4ccccc4[nH]3)sc2=S)cc1,108.0,4.7,5.0,106.0,0.0,0.0
Cc1c(C)n(C)c2ccc(C(=O)NCCCN3CCN(c4ccccc4F)CC3)cc12,158.0*,.,21.0,107.0,.,0.1
O=c1c(=NNc2ccccc2Cl)c(=O)c2ccccc12,88.0,20.2,-12.0,77.0*[inhibitor],0.7,.
COc1ccccc1C1CCCN1Cc1nc(-c2cc3c(cc2Cl)OCO3)oc1C (stereo not drawn),107.0,2.7,5.0,103.0,0.4,0.1
O=[N+]([O-])c1c(Nc2ccccc2)ccc2nonc12,99.0,-3.1,3.0,100.0,-3.6,0.0
Cc1ccccc1NC(=O)c1cc[n+]([O-])cc1,169.0*,.,18.0,104.0,.,-0.1
CC(C)(C)c1nnc(NC(=O)Nc2ccc(Cl)cc2)s1,-4.0*,.,2.0,98.0,.,-0.1
O=C(Nc1nnc(C2=COCCO2)o1)c1ccc([N+](=O)[O-])cc1,104.0,.,7.0,96.0,.,-0.1
CCN(CC)CCNCc1cc(Cl)ccc1OCc1ccccc1F,143.0,-6.0,15.0,98.0,-0.5,0.0
CN(C)CCN(C(=O)c1ccc(C(=O)c2ccccc2)cc1)c1nc2cc3c(cc2s1)OCO3,140.0*,.,22.0,106.0,.,0.1
COc1ccc(C)c2sc(N(CCN(C)C)C(=O)c3ccc4ccccc4c3)nc12,145.0*,.,24.0*,105.0,.,-0.1
Cn1cnnc1SCC(=O)Nc1ncc([N+](=O)[O-])s1,.,.,.,.,.,0.0
O=S(=O)(c1cccc(NC(=S)N2CCN(c3cccc(Cl)c3)CC2)c1)C(F)F,117.0,-4.5,2.0,134.0*,-0.1,0.1
COc1ccc(NC(NC(=O)c2cccnc2)C(Cl)(Cl)Cl)cc1 (stereo not drawn),93.0,3.6,-1.0,98.0,1.7,1.0
